Source: ChEMBL document CHEMBL1157843, “Synthesis and anticonvulsant activity of a new 6-alkoxy-[1,2,4]triazolo[4,3-b]pyridazine” (Eur J Med Chem, 2010)
Calls of active or inactive are those of the source. No cut-off for these calls is given here.

Key:
[1] = tested on: Mus musculus; test: Anticonvulsant in mouse assessed as protection against maximum electric stimulus-induced seizures at 100 mg/kg, ip after 4 hrs; type: functional, organism-based; design: dose 100 mg/kg
Summary of the method: (§1)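 Phase-I qualitative MES screen following NIH ADD protocol. KunMing mice (18–25 g), three per dose, test agent in polyethylene glycol-400 i.p. at 30, 100 or 300 mg/kg. Protection assessed 0.5 h and 4 h after dosing; scored as animals protected/animals tested.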

[2] = tested on: Mus musculus; test: Neurotoxicity against mouse at 100 mg/kg, ip after 4 hrs by rotarod ataxia test; type: toxicity, organism-based; design: dose 100 mg/kg, route intraperitoneal; settings: in vivo
Summary of the method: (§2)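 Phase-I rotarod ataxia screen per NIH ADD protocol. KunMing mice (18–25 g), three per dose, test agent in polyethylene glycol-400 i.p. at 30, 100 or 300 mg/kg. Neurological deficit read 30 min and 4 h after dosing; scored as animals showing toxicity/animals tested.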

[3] = tested on: Mus musculus; test: Anticonvulsant in ip dosed mouse assessed as protection against maximum electric stimulus-induced seizures; type: functional
Summary of the method: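 Phase-II quantitation in KunMing mice (18–25 g), vehicle polyethylene glycol-400. Groups of 10 received a range of i.p. doses until at least three points fell within 10–90% MES protection or minimal rotarod neurotoxicity. ED50, TD50 and 95% confidence intervals computed from regression by an NINDS program. PI = TD50/ED50.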

[4] = Neurotoxicity against ip dosed mouse by rotarod ataxia test; type: toxicity, organism-based; settings: in vivo
[5] = tested on: Mus musculus; test: Protective index, ratio of TD50 for ip dosed mouse to ED50 for maximum electric stimulus-induced seizure in ip dosed mouse; type: functional
[6] = tested on: Mus musculus; test: Anticonvulsant in mouse assessed as protection against maximum electric stimulus-induced seizures at 30 mg/kg, ip after 4 hrs; type: functional, organism-based; design: dose 30 mg/kg; summary of the method: as §1
[7] = tested on: Mus musculus; test: Neurotoxicity against mouse at 100 mg/kg, ip after 0.5 hrs by rotarod ataxia test; type: toxicity, organism-based; design: dose 100 mg/kg, route intraperitoneal; settings: in vivo; summary of the method: as §2
[8] = tested on: Mus musculus; test: Anticonvulsant in mouse assessed as protection against maximum electric stimulus-induced seizures at 100 mg/kg, ip after 0.5 hrs; type: functional, organism-based; design: dose 100 mg/kg; summary of the method: as §1
[9] = tested on: Mus musculus; test: Neurotoxicity against mouse at 30 mg/kg, ip after 0.5 hrs by rotarod ataxia test; type: toxicity, organism-based; design: dose 30 mg/kg, route intraperitoneal; settings: in vivo; summary of the method: as §2
[10] = tested on: Mus musculus; test: Neurotoxicity against mouse at 30 mg/kg, ip after 4 hrs by rotarod ataxia test; type: toxicity, organism-based; design: dose 30 mg/kg, route intraperitoneal; settings: in vivo; summary of the method: as §2
[11] = species on record: Mus musculus; test: Sedative-hypnotic activity in mouse assessed as reduction in righting reflex; type: organism-based; settings: in vivo
Summary of the method: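 Phase-III work in KunMing mice: behaviour observed at intervals up to 24 h after i.p. TD50, 2TD50 and 4TD50 doses. […] Ratio taken as HD50 divided by i.p. MES ED50.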

[12] = tested on: Mus musculus; test: Anticonvulsant activity in mouse assessed as inhibition of PTZ-induced clonic seizure at 50 mg/kg, ip administered 30 mins prior to PTZ challenge measured after 0.5 hrs; type: functional; settings: route intraperitoneal
Summary of the method: (§3)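 KunMing mice, 18–25 g, groups of 10; test agent in polyethylene glycol-400 given i.p. 30 min before convulsant. PTZ 85 mg/kg s.c., 3-MP 40 mg/kg s.c., isoniazid 250 mg/kg i.p.; doses chosen to induce seizures in at least 97% of animals. Individual cages, 30 min observation; clonic seizures, tonic seizures and lethality recorded.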

[13] = tested on: Mus musculus; test: Anticonvulsant activity in mouse assessed as inhibition of PTZ-induced tonic seizure at 50 mg/kg, ip administered 30 mins prior to PTZ challenge measured after 0.5 hrs; type: functional; settings: route intraperitoneal; summary of the method: as §3
[14] = tested on: Mus musculus; test: Anticonvulsant activity in mouse assessed as reduction of PTZ-induced lethality at 50 mg/kg, ip administered 30 mins prior to PTZ challenge measured after 0.5 hrs; type: functional; design: scale not given: the % may be the effect or the level left; settings: route intraperitoneal
[15] = tested on: Mus musculus; test: Anticonvulsant activity in mouse assessed as inhibition of isoniazid-induced clonic seizure at 50 mg/kg, ip administered 30 mins prior to isoniazid challenge measured after 0.5 hrs; type: functional; settings: route intraperitoneal; summary of the method: as §3
[16] = tested on: Mus musculus; test: Anticonvulsant activity in mouse assessed as inhibition of isoniazid-induced tonic seizure at 50 mg/kg, ip administered 30 mins prior to isoniazid challenge measured after 0.5 hrs; type: functional; settings: route intraperitoneal; summary of the method: as §3
[17] = tested on: Mus musculus; test: Anticonvulsant activity in mouse assessed as reduction of isoniazid-induced lethality at 50 mg/kg, ip administered 30 mins prior to isoniazid challenge measured after 0.5 hrs; type: functional; design: scale not given: the % may be the effect or the level left; settings: route intraperitoneal
[18] = tested on: Mus musculus; test: Anticonvulsant activity in mouse assessed as inhibition of 3-mercaptopropionic acid-induced clonic seizure at 50 mg/kg, ip administered 30 mins prior to 3-mercaptopropionic acid challenge measured after 0.5 hrs; type: functional; settings: route intraperitoneal; summary of the method: as §3
[19] = tested on: Mus musculus; test: Anticonvulsant activity in mouse assessed as inhibition of 3-mercaptopropionic acid-induced tonic seizure at 50 mg/kg, ip administered 30 mins prior to 3-mercaptopropionic acid challenge measured after 0.5 hrs; type: functional; settings: route intraperitoneal; summary of the method: as §3
[20] = tested on: Mus musculus; test: Anticonvulsant activity in mouse assessed as reduction of 3-mercaptopropionic acid-induced lethality at 50 mg/kg, ip administered 30 mins prior to 3-mercaptopropionic acid challenge measured after 0.5 hrs; type: functional; design: scale not given: the % may be the effect or the level left; settings: route intraperitoneal
[21] = tested on: Mus musculus; test: Anticonvulsant activity in mouse assessed as inhibition of thiosemicarbazide-induced clonic seizure at 50 mg/kg, ip administered 30 mins prior to thiosemicarbazide challenge measured after 2.5 hrs; type: functional; settings: route intraperitoneal
Summary of the method: (§4)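 KunMing mice (18–25 g), groups of 10, pretreated i.p. with test agent in polyethylene glycol-400 30 min before thiosemicarbazide 50 mg/kg i.p. Animals kept in individual cages and watched for 2 h 30 min, noting clonic seizures, tonic seizures and lethality.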

[22] = tested on: Mus musculus; test: Anticonvulsant activity in mouse assessed as inhibition of thiosemicarbazide-induced tonic seizure at 50 mg/kg, ip administered 30 mins prior to thiosemicarbazide challenge measured after 2.5 hrs; type: functional; settings: route intraperitoneal; summary of the method: as §4
[23] = tested on: Mus musculus; test: Anticonvulsant activity in mouse assessed as reduction of thiosemicarbazide-induced lethality at 50 mg/kg, ip administered 30 mins prior to thiosemicarbazide challenge measured after 2.5 hrs; type: functional; design: scale not given: the % may be the effect or the level left; settings: route intraperitoneal
[24] = tested on: Mus musculus; test: Anticonvulsant in mouse assessed as protection against maximum electric stimulus-induced seizures at 30 mg/kg, ip after 0.5 hrs; type: functional, organism-based; design: dose 30 mg/kg; summary of the method: as §1
[25] = species on record: Mus musculus; test: Ratio of HD50 for hypnotic activity to EC50 for inhibition of maximum electric stimulus-induced seizure in mouse; type: functional
[26] = tested on: Mus musculus; test: Anticonvulsant in po dosed mouse assessed as protection against maximum electric stimulus-induced seizures; type: functional
Summary of the method: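 Oral version of the phase-II protocol in KunMing mice (18–25 g). Groups of 10 dosed p.o. over a range giving at least three points between 10–90% MES protection or rotarod minimal neurotoxicity. Testing at 2 h time to peak effect. ED50 and TD50 with 95% confidence intervals from regression. PI = TD50/ED50.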

[27] = tested on: Mus musculus; test: Protective index, ratio of TD50 for po dosed mouse to ED50 for maximum electric stimulus-induced seizure in po dosed mouse; type: functional
[28] = Neurotoxicity against po dosed mouse by rotarod ataxia test; type: toxicity, organism-based; settings: in vivo

## O=c1ccc(Oc2ccccc2)n[nH]1
[1]
  Activity: inactive
[2]
  Activity: Non-toxic
[3]
  ED50: 110 mg/kg
[4]
  TD50: 274 mg/kg
[5]
  PI: 2.5

## CCCCCCCCOc1ccc2nncn2n1
[6]
  Activity: inactive
[7]
  Activity: Toxic
[2]
  Activity: Non-toxic
[3]
  ED50: > 100 mg/kg

## Brc1ccc(Oc2ccc3nncn3n2)cc1
[8]
  Activity: Active
[1]
  Activity: inactive
[7]
  Activity: Non-toxic
[2]
  Activity: Non-toxic
[3]
  ED50: 49.1 mg/kg
[4]
  TD50: 329 mg/kg
[5]
  PI: 6.7

## Cc1cccc(Oc2ccc3nncn3n2)c1
[1]
  Activity: inactive
[7]
  Activity: Non-toxic
[2]
  Activity: Non-toxic
[3]
  ED50: > 100 mg/kg

## Clc1ccccc1Oc1ccc2nncn2n1
[8]
  Activity: Active
[1]
  Activity: inactive
[7]
  Activity: Non-toxic
[2]
  Activity: Non-toxic
[3]
  ED50: 47.3 mg/kg
[4]
  TD50: 190 mg/kg
[5]
  PI: 4

## CCCCCCOc1ccc2nncn2n1
[6]
  Activity: inactive
[9]
  Activity: Toxic
[10]
  Activity: Non-toxic
[3]
  ED50: 32.9 mg/kg
[4]
  TD50: 60.8 mg/kg
[5]
  PI: 1.8

## CCCCCCCCCOc1ccc2nncn2n1
[1]
  Activity: inactive
[7]
  Activity: Toxic
[2]
  Activity: Non-toxic
[3]
  ED50: > 100 mg/kg

## NC(=O)N1c2ccccc2C=Cc2ccccc21 [CARBAMAZEPINE]
[3]
  ED50: 8.8 mg/kg
[11]
  HD50: 172 mg/kg
[12]
  inhibition in vivo at 50 mg/kg: 100%
[13]
  inhibition in vivo at 50 mg/kg: 0%
[14]
  Activity: 0%
[15]
  inhibition in vivo at 50 mg/kg: 40%
[16]
  inhibition in vivo at 50 mg/kg: 0%
[17]
  Activity: 0%
[18]
  inhibition in vivo at 50 mg/kg: 80%
[19]
  inhibition in vivo at 50 mg/kg: 0%
[20]
  Activity: 10%
[21]
  inhibition in vivo at 50 mg/kg: 90%
[22]
  inhibition in vivo at 50 mg/kg: 0%
[23]
  Activity: 0%

## Cc1ccc(Oc2ccc3nncn3n2)cc1
[1]
  Activity: inactive
[7]
  Activity: Non-toxic
[2]
  Activity: Non-toxic
[3]
  ED50: > 100 mg/kg

## COc1ccccc1Oc1ccc2nncn2n1
[1]
  Activity: inactive
[7]
  Activity: Non-toxic
[2]
  Activity: Non-toxic
[3]
  ED50: > 100 mg/kg

## CCCCCCCOc1ccc2nncn2n1
[6]
  Activity: inactive
[9]
  Activity: Toxic
[10]
  Activity: Non-toxic
[3]
  ED50: 42.4 mg/kg
[4]
  TD50: 73 mg/kg
[5]
  PI: 1.7

## CCCCCOc1ccc2nncn2n1
[6]
  Activity: inactive
[9]
  Activity: Toxic
[10]
  Activity: Non-toxic
[3]
  ED50: 39.4 mg/kg
[4]
  TD50: 70.4 mg/kg
[5]
  PI: 1.79

## CCCCCCCCCCOc1ccc2nncn2n1
[1]
  Activity: inactive
[7]
  Activity: Toxic
[2]
  Activity: Non-toxic
[3]
  ED50: > 100 mg/kg

## Clc1ccc(Oc2ccc3nncn3n2)cc1
[9]
  Activity: Non-toxic
[10]
  Activity: Non-toxic
[3]
  ED50: 36.7 mg/kg
[4]
  TD50: 394 mg/kg
[5]
  PI: 10.7

## Clc1ccc(Oc2ccc3nncn3n2)c(Cl)c1
[24]
  Activity: Active
[9]
  Activity: Non-toxic
[10]
  Activity: Non-toxic
[3]
  ED50: 17.3 mg/kg
[4]
  TD50: 380 mg/kg
[5]
  PI: 22
[11]
  HD50: 746.6 mg/kg
[25]
  Ratio: 43.2
[12]
  inhibition in vivo at 50 mg/kg: 100%
[13]
  inhibition in vivo at 50 mg/kg: 10%
[14]
  Activity: 0%
[15]
  inhibition in vivo at 50 mg/kg: 90%
[16]
  inhibition in vivo at 50 mg/kg: 0%
[17]
  Activity: 0%
[18]
  inhibition in vivo at 50 mg/kg: 80%
[19]
  inhibition in vivo at 50 mg/kg: 0%
[20]
  Activity: 40%
[21]
  inhibition in vivo at 50 mg/kg: 90%
[22]
  inhibition in vivo at 50 mg/kg: 0%
[23]
  Activity: 40%
[26]
  ED50: 45.6 mg/kg
[27]
  PI: 12
[28]
  TD50: 546 mg/kg

## Fc1ccc(Oc2ccc3nncn3n2)cc1
[6]
  Activity: inactive
[9]
  Activity: Non-toxic
[10]
  Activity: Non-toxic
[3]
  ED50: 38 mg/kg
[4]
  TD50: 317 mg/kg
[5]
  PI: 8.3

## Clc1cccc(Oc2ccc3nncn3n2)c1
[9]
  Activity: Non-toxic
[10]
  Activity: Non-toxic
[3]
  ED50: 39.4 mg/kg
[4]
  TD50: 228 mg/kg
[5]
  PI: 5.8

## CCCCOc1ccc2nncn2n1
[1]
  Activity: inactive
[7]
  Activity: Toxic
[2]
  Activity: Non-toxic
[3]
  ED50: > 100 mg/kg

## Cc1ccccc1Oc1ccc2nncn2n1
[8]
  Activity: Active
[1]
  Activity: inactive
[7]
  Activity: Non-toxic
[2]
  Activity: Non-toxic
[3]
  ED50: 54.8 mg/kg
[4]
  TD50: 220 mg/kg
[5]
  PI: 4.01

## COc1ccc(Oc2ccc3nncn3n2)cc1
[1]
  Activity: inactive
[7]
  Activity: Non-toxic
[2]
  Activity: Non-toxic
[3]
  ED50: > 100 mg/kg

## CCC1(c2ccccc2)C(=O)NC(=O)NC1=O [PHENOBARBITAL]
[3]
  ED50: 21.8 mg/kg
